Results pooled from the literature.
Cell line: MRC5
Read-out: cell growth or viability

The IC50 of `CC(C)=CCC/C(C)=C/COc1ccc2ccc(=O)oc2c1` is reported as > 100 µM (MTT; 72 h).
With `CCCCC/C=C/C(=O)CCc1ccc(O)c(OC)c1` the IC50 was 18.5 µM (SRB).
With `COc1cccc(C(=O)O[C@@H]2CN3Cc4c(cc5c(c4OC)OCO5)[C@@]24C=C[C@H](OC)C[C@@H]34)c1` the IC50 was > 10 µM (WST-1).
`COc1cc2ccc(=O)oc2cc1OC` gave an IC50 of > 100 µM (MTT; 72 h).
The IC50 of `Oc1ccccc1-c1n[nH]c(-c2ccccc2O)n1` is reported as > 100 µM (MTT; 72 h).
With `COc1ccc(C(=O)O[C@@H]2CN3Cc4c(cc5c(c4OC)OCO5)[C@@]24C=C[C@H](OC)C[C@@H]34)cc1` the IC50 was > 10 µM (WST-1).
`O=C(/C=C/C=C/c1ccc2c(c1)OCO2)N1CCCCC1` has an IC50 of 136 µM (SRB).
With `COc1c2c(cc3c1OCO3)[C@]13C=C[C@H](OC)C[C@H]1N(C2)C[C@H]3OC(=O)c1cccc(C)c1` the IC50 was > 10 µM (WST-1).
For `CC(=O)O[C@H]1C(=O)[C@@]2(C)[C@H]([C@H](OC(=O)c3ccccc3)[C@]3(O)C[C@H](OC(=O)[C@H](O)[C@@H](NC(=O)c4ccccc4)c4ccccc4)C(C)=C1C3(C)C)[C@]1(OC(C)=O)CO[C@@H]1C[C@@H]2O`, the IC50 was 0.0141 µM (SRB).
The IC50 of `O=C([O-])c1ccc(-n2nc(-c3ccccc3O)nc2-c2ccccc2[O-])cc1.O=C([O-])c1ccc(-n2nc(-c3ccccc3O)nc2-c2ccccc2[O-])cc1.[Ti+4]` is reported as 25 µM (MTT; 72 h).
